Source: PubChem BioAssay
The source made the active and inactive calls.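 Rule for the calls, unless noted: active = visual image review flags a hit and inhibition of aggregation exceeds 20%; inconclusive = visual hit but inhibition at or below 20%; inactive = no hit on visual image review.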

What was measured:
[1] = inhibitors of TNFa-induced NFkB p65 translocation, primary screen, imaging, HUVEC, MLSMR starter and 10KST1 sets (AID 438;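 active = inhibition above 20% together with a positive visual image hit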;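 note: compound added about 3h40 before a 20 min TNFalpha stimulation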;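 for inhibition: signal is the nuclear over cytoplasmic p65 intensity ratio per well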); conditions: HUVEC TNFa-induced p65 nuclear translocation; cell count: measured here: nuclei count (cytotoxicity indicator), at 2.08 µM; inhibition: at 2 µM, stronger effect = higher value, 0% TNFa-plus-vehicle, 100% no-TNFa wells
[2] = reduction of polyQ htt aggregates in cells – imaging, exon1htt(103Q)mCFP cells, high-content imaging, primary screen (AID 483); conditions: exon1htt(103Q)mCFP cell line, aggregate imaging, at 2 µM; inhibition of aggregation: stronger effect = higher value; nuclei count: measured here: cell count, toxicity;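 note: compound exposure lasted 3 days before fixation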;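 for nuclei count: percent of the per-plate median nuclei count of sample wells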
[3] = endothelial E-selectin expression blockers – imaging, HUVEC, immunofluorescence, MLSMR starter and 10KST1 sets, primary screen (AID 487;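 active = visually confirmed hit in the image check and inhibition above 20%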;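 for inhibition: signal is fraction of cell area covered by stained E-selectin grains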;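 for nuclei count: 100% = median nuclei count of all wells on the same plate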); conditions: HUVEC TNFalpha-induced E-selectin immunofluorescence imaging, at 2 µM; inhibition: stronger effect = higher value; nuclei count: measured here: cell number, toxicity
[4] = target: Voltage-gated potassium channel subunit beta-2 (Rattus norvegicus) (UniProt P62483); test: inhibitors of rat Kvbeta2 reductase activity – biochemical, NADPH fluorescence, primary screen (AID 622;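 active = fluorescence slope higher than the sample average by over 3 SD, cut at about -0.22 in these data, passing the limit was not always enough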;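 note: slope of raw intensity against log time taken from 70 to 1610 s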); conditions: recombinant KvBeta, 4-cyanobenzaldehyde reduction, at 10 µM, stronger effect = higher value
Sequence of Voltage-gated potassium channel subunit beta-2 (Rattus norvegicus) (P62483 whole entry, looked up): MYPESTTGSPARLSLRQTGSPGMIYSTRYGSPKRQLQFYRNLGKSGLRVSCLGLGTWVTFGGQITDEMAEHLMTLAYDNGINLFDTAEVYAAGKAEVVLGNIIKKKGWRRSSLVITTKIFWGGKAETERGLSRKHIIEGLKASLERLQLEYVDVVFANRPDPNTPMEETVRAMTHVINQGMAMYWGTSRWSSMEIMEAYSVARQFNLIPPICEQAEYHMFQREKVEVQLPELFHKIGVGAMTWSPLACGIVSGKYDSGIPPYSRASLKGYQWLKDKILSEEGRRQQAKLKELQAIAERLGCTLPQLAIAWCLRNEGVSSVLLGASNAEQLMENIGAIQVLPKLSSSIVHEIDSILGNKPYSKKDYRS

[5] = target: Voltage-gated potassium channel subunit beta-2 (Rattus norvegicus) (UniProt P62483); test: enhancers of rat Kvbeta2 NADPH turnover – biochemical, NADPH fluorescence, primary screen (AID 623;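 active = NADPH fluorescence slope more negative than the mean of all samples by about 3 SD, 99.7% confidence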;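 note: fluorescence intensity change per second fitted from 20 to 320 s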); conditions: Recombinant KvBeta, NADPH fluorescence decrease slope, 10 min; at 10 µM; stronger effect = lower value
[6] = target: Muscarinic acetylcholine receptor M4 (Homo sapiens) (UniProt P08173); test: M4-linked GIRK flux change, two-sided – cell-based, HEK293 M4/GIRK, thallium flux, BTC-AM, M4 allosteric agonist project, primary screen (AID 625;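 active = fluorescence slope after compound addition differing from the mean of all tested samples at 99.7% confidence, mostly higher but some lower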;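 note: thallium influx through GIRK channels coupled to M4 in HEK293 cells with BTC-AM dye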); conditions: at 10 µM, actives lie on both sides
Sequence of Muscarinic acetylcholine receptor M4 (Homo sapiens) (P08173 whole entry, looked up): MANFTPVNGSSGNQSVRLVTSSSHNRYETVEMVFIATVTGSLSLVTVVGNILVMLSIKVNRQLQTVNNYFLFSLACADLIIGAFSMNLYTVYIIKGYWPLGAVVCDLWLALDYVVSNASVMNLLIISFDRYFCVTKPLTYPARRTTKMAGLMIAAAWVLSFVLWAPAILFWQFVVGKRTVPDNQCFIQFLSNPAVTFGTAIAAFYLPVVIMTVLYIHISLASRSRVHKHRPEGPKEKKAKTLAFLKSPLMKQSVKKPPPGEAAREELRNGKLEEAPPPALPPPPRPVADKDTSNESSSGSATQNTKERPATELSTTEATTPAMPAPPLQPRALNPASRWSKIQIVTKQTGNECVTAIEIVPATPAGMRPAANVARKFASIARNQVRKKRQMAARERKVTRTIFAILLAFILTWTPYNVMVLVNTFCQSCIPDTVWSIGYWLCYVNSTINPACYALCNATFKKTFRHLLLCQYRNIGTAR
Method in brief: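 assay system = HEK293 cells with M4 receptor and GIRK channels | medium = pH 7.3 thallium assay buffer | doses = 10 µM final, single point | timing = cells overnight at 37 °C, BTC-AM loading 1 h, reads 2 min total | signal = BTC-AM fluorescence, 1 Hz kinetic reads | read-out = post-addition slope, 15–24 s, of baseline-normalized fluorescence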

[7] = blockers of RIG-like receptor reporter activation – cell-based, Sendai virus stimulus, luciferase, 10K MLSCN set, TLR/RLR signaling modifier project, primary screen (AID 602276;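 active = inhibition at or above 50% at 10 µM; inactive = inhibition below 50%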;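 note: firefly luciferase from ISG56 promoter only with Renilla not read in this screen; 0% = Sendai virus plus DMSO and 100% = medium plus DMSO without virus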); conditions: HEK293 RL24 IRF3 luciferase reporter, at 10 µM, stronger effect = higher value
[8] = TLR3 IRF3 reporter activation blockers – cell-based, poly I:C stimulus, luciferase, 10K MLSCN set, primary screen (AID 602277;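 active = inhibition of the reporter signal at or above 50%; inactive = inhibition below 50%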); conditions: HEK293-TLR3 RL24 IRF3 luciferase reporter, at 10 µM, stronger effect = higher value

| SMILES | cell count [1] | inhibition [1] | inhibition of aggregation [2] | nuclei count [2] [%] | inhibition [3] | nuclei count [3] [%] | fluorescence slope [4] | NADPH fluorescence slope [5] | fluorescence slope [6] | inhibition [7] | inhibition [8] |
| --- | --- | --- | --- | --- | --- | --- | --- | --- | --- | --- | --- |
| CCOC(=O)c1ccc(NC(=O)NC(C)C2CCCO2)cc1 (stereo not drawn) | 352 | -12.3% (inactive) | -23.9% (inactive) | 101 | -94.9% (inactive) | 86.6 | -0.462 (inactive) | 2e-05 (inactive) | 0.00652 (inactive) | -13% (inactive) | 98.6% (active) |
| CCN1CCN(Cc2c(C)[nH]c3ccc(OC)cc3c2=O)CC1 | 405 | 18.7% (inactive) | -19.4% (inactive) | 99.3 | -241% (inactive) | 113 | -0.57 (inactive) | -9e-05 (inactive) | 0.00708 (inactive) | 19.5% (inactive) | 26.6% (inactive) |
| CN1C(=O)C2(NCCc3c2[nH]c2ccccc32)c2ccccc21 (stereo not drawn) | 583 | 0.7% (inactive) | -4.1% (inactive) | 99.3 | -4.8% (inactive) | 90.7 | -0.482 (inactive) | -0.000314 (inactive) | 0.00214 (inactive) | 20% (inactive) | 34.7% (inactive) |
| CC(NC(=O)c1ccc(F)cc1)C(c1cccs1)N1CCN(C)CC1 (stereo not drawn) | 466 | -7.5% (inactive) | -8.9% (inactive) | 93.6 | 23% (inactive) | 92.2 | -0.424 (inactive) | -5e-05 (inactive) | 0.00581 (inactive) | 5.9% (inactive) | 15.9% (inactive) |
| CC(C)(C)Nc1nc(OCC(F)(F)F)nc(OCC(F)(F)F)n1 | 448 | 11.9% (inactive) | -14.2% (inactive) | 103 | -0.8% (inactive) | 114 | -0.424 (inactive) | -0.000395 (inactive) | 0.00457 (inactive) | 7.39% (inactive) | 8.5% (inactive) |
| CCOC(=O)C1CCN(c2c(NCCCN(CC)c3ccccc3)c(=O)c2=O)CC1 | 266 | 5.2% (inactive) | 8.3% (inactive) | 97.6 | -20.2% (inactive) | 95.4 | -0.43 (inactive) | -0.000398 (inactive) | 0.00476 (inactive) | 2.28% (inactive) | 9.33% (inactive) |
| CNC(=O)Nc1cccc(C(F)(F)F)c1 | 299 | -3.3% (inactive) | -31% (inactive) | 97.6 | -46.4% (inactive) | 130 | -0.566 (inactive) | -5.5e-05 (inactive) | 0.00624 (inactive) | 0.0526% (inactive) | 4.51% (inactive) |
| Cc1nc2ccc(NC(=O)N3CCOCC3)cc2s1 | 416 | 0.5% (inactive) | -0.3% (inactive) | 96.2 | -51% (inactive) | 109 | -0.497 (inactive) | 8.6e-06 (inactive) | 0.00618 (inactive) | 10.7% (inactive) | 8.12% (inactive) |
| CNC(=O)CC(C(=O)O)c1ccc(OCC(C)C)cc1 (stereo not drawn) | 611 | -1.5% (inactive) | -15.2% (inactive) | 114 | 13.6% (inactive) | 103 | -0.562 (inactive) | -8.4e-05 (inactive) | 0.00333 (inactive) | 9.55% (inactive) | 16.9% (inactive) |
| Cn1c(=O)c2c(ncn2CC(O)CNc2ccc(Cl)cc2)n(C)c1=O (stereo not drawn) | 629 | -6.3% (inactive) | -15.7% (inactive) | 100 | -104% (inactive) | 110 | -0.447 (inactive) | 3.3e-05 (inactive) | 0.00475 (inactive) | 3.66% (inactive) | 2.85% (inactive) |
| O=C(O)c1cnn2c1NC(c1ccc(F)cc1)CC2C(F)(F)F (stereo not drawn) | 613 | 10.2% (inactive) | -6.3% (inactive) | 99.2 | -85.7% (inactive) | 116 | -0.472 (inactive) | -4.5e-05 (inactive) | 0.00543 (inactive) | 10.7% (inactive) | 1.93% (inactive) |
| COc1ccc(CNc2nc3nc(C)cc(C)n3n2)cc1OC | 646 | -15.5% (inactive) | 39.5% (active) | 107 | -5.7% (inactive) | 115 | -0.422 (inactive) | -0.000434 (inactive) | 0.00355 (inactive) | 13.3% (inactive) | 12.9% (inactive) |
| COC(=O)Cn1cnc2c(nnn2-c2ccc(C)cc2)c1=O | 257 | 8.9% (inactive) | -6.9% (inactive) | 100 | -78.1% (inactive) | 106 | -0.287 (inactive) | -3.1e-05 (inactive) | 0.00635 (inactive) | -7.22% (inactive) | 1.35% (inactive) |
| Cc1cc(C(=O)Nc2cccc(O)c2)c(C)o1 | 477 | 9.9% (inactive) | 2.6% (inactive) | 78.5 | -76.5% (inactive) | 112 | -0.566 (inactive) | -5.1e-05 (inactive) | 0.00709 (inactive) | 0.52% (inactive) | -20.8% (inactive) |
| COc1ccc(-n2ncc3c(NCc4ccc5c(c4)OCO5)ncnc32)cc1 | 360 | -4.3% (inactive) | 9.7% (inactive) | 94.3 | -9.3% (inactive) | 105 | -0.539 (inactive) | -4.4e-05 (inactive) | 0.00526 (inactive) | -4.14% (inactive) | -24.9% (inactive) |
| O=S(=O)(c1ccc(OCC(O)CN2CCN(c3ccccc3)CC2)cc1)N1CCOCC1 (stereo not drawn) | 603 | -34.9% (inactive) | -19.9% (inactive) | 104 | -19.7% (inactive) | 108 | -0.214 (inactive) | -1.7e-05 (inactive) | 0.00626 (inactive) | 13.5% (inactive) | -5.1% (inactive) |
| COc1cc2c(OC)cccc2cc1C(=O)O | 383 | -1.9% (inactive) | -13.5% (inactive) | 102 | -12.2% (inactive) | 92.7 | -0.429 (inactive) | -5.9e-06 (inactive) | 0.0045 (inactive) | 18.2% (inactive) | 8.81% (inactive) |
| OCC#CCSc1nnc(-c2ccccc2Br)o1 | 390 | -5.2% (inactive) | -3.5% (inactive) | 110 | -111% (inactive) | 132 | -0.515 (inactive) | -0.000137 (inactive) | 0.00341 (inactive) | -9.39% (inactive) | -45.2% (inactive) |
| COc1ccc(/C(O)=C2/C(=O)C(=O)N(Cc3cccnc3)C2c2ccncc2)cc1F (stereo not drawn) | 574 | -7.6% (inactive) | -2.8% (inactive) | 106 | -3.5% (inactive) | 117 | -0.574 (inactive) | -8.3e-05 (inactive) | 0.00672 (inactive) | 8.93% (inactive) | 16.5% (inactive) |
| Cn1c(=O)c2c(nc(SCC(=O)O)n2Cc2cccc(C(F)(F)F)c2)n(C)c1=O | 204 | -0.8% (inactive) | -19.7% (inactive) | 77.2 | 9.2% (inactive) | 74.6 | -0.531 (inactive) | 6.2e-06 (inactive) | 0.0052 (inactive) | 15.4% (inactive) | 13.8% (inactive) |
| COC(=O)c1cn(-c2ccccc2)nc1C(=O)OC | 232 | 5.8% (inactive) | -0.8% (inactive) | 92.6 | 24% (inactive) | 77.4 | -0.441 (inactive) | -7.4e-05 (inactive) | 0.00607 (inactive) | 4.01% (inactive) | 1.15% (inactive) |
| COCCOC(=O)C1=C(C)N=c2s/c(=C\c3cccs3)c(=O)n2C1c1cccs1 (stereo not drawn) | 331 | -4.7% (inactive) | -47% (inactive) | 98.1 | -148% (inactive) | 110 | -0.251 (inactive) | -1.4e-05 (inactive) | 0.00423 (inactive) | -5.37% (inactive) | -16.7% (inactive) |
| O=C(CSc1nc2ccc(Cl)cc2[nH]1)NCc1ccco1 | 273 | 17.8% (inactive) | -10.2% (inactive) | 109 | -3.9% (inactive) | 109 | -0.611 (inactive) | 1.5e-05 (inactive) | 0.00642 (inactive) | 17.9% (inactive) | 20.8% (inactive) |
| CCOc1ccc(OCc2cccc(C(=O)O)c2)cc1 | 600 | 3.8% (inactive) | -11.5% (inactive) | 112 | -68% (inactive) | 116 | -0.551 (inactive) | -2.8e-05 (inactive) | 0.00598 (inactive) | -46.2% (inactive) | -87.1% (inactive) |
| CCNC(=O)N1c2ccc(OCC)cc2C(C)=CC1(C)C | 599 | 2.5% (inactive) | 37.2% (inactive) | 94.1 | -34% (inactive) | 102 | -0.588 (inactive) | -3e-05 (inactive) | 0.00404 (inactive) | -6.26% (inactive) | 4.09% (inactive) |
| CCOC(=O)c1nnn(-c2nonc2NC(C)=O)c1C | 323 | 6.5% (inactive) | -14.1% (inactive) | 98.9 | -39.1% (inactive) | 93.3 | -0.58 (inactive) | -1.6e-05 (inactive) | 0.00665 (inactive) | 17.3% (inactive) | 14% (inactive) |
| O=S(=O)(NCCc1ccccn1)c1cccs1 | 601 | -23% (inactive) | -31.3% (inactive) | 119 | -28.9% (inactive) | 147 | -0.417 (inactive) | -0.000114 (inactive) | 0.00561 (inactive) | 19.1% (inactive) | 34.4% (inactive) |
| CCOC(=O)c1[nH]cc(-c2ccccc2)c1N1CCOCC1 | 398 | -3.5% (inactive) | 0.7% (inactive) | 110 | -131% (inactive) | 100 | -0.541 (inactive) | -4.5e-05 (inactive) | 0.00498 (inactive) | 4.95% (inactive) | 15.7% (inactive) |
